In general, ED50 refers to the midpoint of the dose-response relation. Low readings indicate an effect at a small dose, high ones a need for a large dose. Usually LD50 stands for the dose at which mortality reaches 50%.

The subject of one series is Canis familiaris. Put plainly: Inhibition of apomorphine induced emesis in dogs following p.o. administration. It counts as functional. Conditions: Canis lupus familiaris, po. In a few lines: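 Dogs were fasted and dosed 1 h before apomorphine 0.1 mg/kg s.c. Vomits within 30 min were counted and compared with the same dog's count 2 weeks earlier. ED50 was found by the up-and-down method.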

In another series the test system is Mus musculus. Briefly: Inhibition of apomorphine induced climbing in mice following p.o. administration. It counts as functional. Conditions: po. In a few lines: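 Mice in two to three groups of 10 got the drug orally as a gum arabic suspension, then apomorphine 1 mg/kg s.c. 60 min later. Each mouse was caged in wire mesh and watched for 3 min from 20 min after apomorphine for wall-climbing, judged against a control group. ED50 (mg/kg) came from regression analysis.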

The nature of series [1]: Toxicity in mice following p.o. administration. Conditions: mouse, in vivo, po. It counts as organism-based. Put shortly:
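Groups of 10 mice received the drug orally. Deaths were scored on day 7 after dosing, and LD50 (mg/kg) was obtained by graphical interpolation.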

As for `CCN1CCCC1CNC(=O)c1cc(N(C)S(=O)(=O)N(C)C)ccc1OC` (stereo unspecified), the ED50 was determined as 1 mg/kg with Canis familiaris and 36.2 mg/kg in the series with Mus musculus. The LD50 in series [1] is 750 mg/kg.

As for `CCN1CCCC1CNC(=O)c1cc(N(C)S(N)(=O)=O)c(C)cc1OC` (stereo unspecified), the 50% effective dose (ED50) in the series with Canis familiaris is 1 mg/kg; in the series with Mus musculus, more than 50 mg/kg. Besides, the LD50 in series [1] was more than 1000 mg/kg.

Take `CCN1CCCC1CNC(=O)c1cc(N(C)S(=O)(=O)N(C)C)c(C)cc1OC` (stereo unspecified): the values for the ED50 in the series on Canis familiaris and in the series on Mus musculus were 1 mg/kg and more than 50 mg/kg, respectively. The compound also returned an LD50 in series [1] of 750 mg/kg.

As to `CCN1CCCC1CNC(=O)c1cc(N(C)S(N)(=O)=O)c(Cl)cc1OC` (stereo unspecified), the ED50 is 1 mg/kg in the series on Canis familiaris and more than 50 mg/kg with Mus musculus. In series [1], this compound returned an LD50 of more than 1000 mg/kg.

For `CCN1CCCC1CNC(=O)c1cc(N(C)S(=O)(=O)N(C)C)c(Cl)cc1OC` (stereo unspecified), the ED50 in the series on Canis familiaris was 0.1 mg/kg; in the series with Mus musculus, 31.8 mg/kg. Moreover, in series [1], the 50% lethal dose (LD50) stood at 750 mg/kg.

In the case of `CCN1CCCC1CNC(=O)c1cc(NS(=O)(=O)N(C)C)c(C)cc1OC` (stereo unspecified), the ED50 in the series with Canis familiaris stood at 0.05 mg/kg; with Mus musculus, 13.3 mg/kg. For the same compound, in series [1], the LD50 was more than 1000 mg/kg.

Turning to `CCN1CCCC1CNC(=O)c1cc(NS(C)(=O)=O)ccc1OC` (stereo unspecified), the ED50 in the series with Canis familiaris was 2 mg/kg; in the series on Mus musculus it was more than 50 mg/kg. In series [1], this compound had an LD50 of more than 500 mg/kg.

Turning to `CCN1CCCC1CNC(=O)c1cc(S(N)(=O)=O)ccc1OC` (stereo unspecified) [SULPIRIDE], the ED50 with Canis familiaris turned out to be 0.09 mg/kg; in the series with Mus musculus, 174 mg/kg. The compound also showed an LD50 in series [1] of more than 3000 mg/kg.

Take `CCN1CCCC1CNC(=O)c1cc(NS(=O)(=O)NC)c(Cl)cc1OC` (stereo unspecified): the median effective dose (ED50) is more than 1 mg/kg in the series with Canis familiaris and more than 50 mg/kg in the series on Mus musculus. For the same compound, the LD50 in series [1] is more than 1000 mg/kg.

As for `CCN1CCCC1CNC(=O)c1cc(NS(N)(=O)=O)ccc1OC` (stereo unspecified), the ED50 is 10 mg/kg in the series with Canis familiaris and more than 50 mg/kg in the series on Mus musculus. For the same compound, the LD50 in series [1] was more than 1000 mg/kg.

As to `CCN1CCCC1CNC(=O)c1cc(NS(=O)(=O)NC)ccc1OC` (stereo unspecified), the ED50 in the series with Canis familiaris is more than 1 mg/kg; in the series with Mus musculus, more than 50 mg/kg. In series [1], this compound came in with an LD50 of more than 1000 mg/kg.

Regarding `CCN1CCCC1CNC(=O)c1cc(NS(C)(=O)=O)c(C)cc1OC` (stereo unspecified), the results for the ED50 in the series on Canis familiaris and in the series with Mus musculus were 1 mg/kg and 35.6 mg/kg, respectively. The compound also showed a 50% lethal dose (LD50) in series [1] of 750 mg/kg.

As for `CCN1CCCC1CNC(=O)c1cc(N(C)S(N)(=O)=O)ccc1OC` (stereo unspecified), the ED50 in the series on Canis familiaris is 1 mg/kg; in the series with Mus musculus it was more than 50 mg/kg. The compound also had an LD50 in series [1] of more than 1000 mg/kg.

On to `CCN1CCCC1CNC(=O)c1cc(NS(C)(=O)=O)c(Cl)cc1OC` (stereo unspecified), for which the figures for the ED50 with Canis familiaris and in the series with Mus musculus were 0.1 mg/kg and 9.1 mg/kg, respectively. This compound returned an LD50 in series [1] of more than 1000 mg/kg.

Regarding `CCN1CCCC1CNC(=O)c1cc(NS(=O)(=O)N(C)C)ccc1OC` (stereo unspecified), the ED50 in the series on Canis familiaris was 1 mg/kg; with Mus musculus it was more than 50 mg/kg. The compound also had an LD50 in series [1] of 750 mg/kg.

Consider `CCN1CCCC1CNC(=O)c1cc(NS(=O)(=O)NC)c(C)cc1OC` (stereo unspecified), for which the 50% effective dose (ED50) with Canis familiaris was more than 1 mg/kg; with Mus musculus, more than 50 mg/kg. The compound also showed an LD50 in series [1] of more than 1000 mg/kg.

With `CCN1CCCC1CNC(=O)c1cc(N(C)S(C)(=O)=O)c(C)cc1OC` (stereo unspecified), the values for the median effective dose (ED50) with Canis familiaris and with Mus musculus were 1 mg/kg and 26.1 mg/kg, respectively. The LD50 in series [1] was more than 1000 mg/kg.

In the case of `CCN1CCCC1CNC(=O)c1cc(NS(N)(=O)=O)c(C)cc1OC` (stereo unspecified), the ED50 with Canis familiaris was more than 1 mg/kg; in the series with Mus musculus, more than 50 mg/kg. In addition, the LD50 in series [1] was more than 1000 mg/kg.

`CCN1CCCC1CNC(=O)c1cc(N(C)S(C)(=O)=O)ccc1OC` (stereo unspecified): the median effective dose (ED50) was 0.17 mg/kg in the series with Canis familiaris and 22.9 mg/kg with Mus musculus. The same compound showed a median lethal dose (LD50) in series [1] of more than 1000 mg/kg.

In the case of `CCN1CCCC1CNC(=O)c1cc(N(C)S(C)(=O)=O)c(Cl)cc1OC` (stereo unspecified), the figures for the 50% effective dose (ED50) in the series with Canis familiaris and with Mus musculus were 0.1 mg/kg and 7.7 mg/kg, respectively. The LD50 in series [1] was more than 500 mg/kg.

Take `CCN1CCCC1CNC(=O)c1cc(NS(=O)(=O)N(C)C)c(Cl)cc1OC` (stereo unspecified): the ED50 with Canis familiaris came out at 0.05 mg/kg; in the series on Mus musculus, 8.3 mg/kg. In series [1], this compound registered an LD50 of more than 1000 mg/kg.

Consider `CCN1CCCC1CNC(=O)c1cc(NS(N)(=O)=O)c(Cl)cc1OC` (stereo unspecified), for which the ED50 in the series with Canis familiaris is 1 mg/kg; in the series with Mus musculus, more than 50 mg/kg. Also, the 50% lethal dose (LD50) in series [1] was more than 1000 mg/kg.
